# Only some compounds are listed: those with a hit (about 2.5% of all), similar ones and a draw of the others.
# TRPC4 PAM = TRPC4 (mouse) allosteric potentiation | B-score at 10 µM | Q9QUQ5 | HEK293 TRPC4beta/mu-opioid, DAMGO EC20, Fluo-4 Ca2+ flux; hits give high values | 0.42% of 310,000 active;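 active = B-score of calcium response area above 5 SD of library B-scores, with initial fluorescence ratio within 5 SD of library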;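 also: B-score of integrated fluorescence ratio over time as area under calcium response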
# DSG3 Ab inh = blocks pemphigus antibody binding to human desmoglein-3; P32926; DSG3-coupled beads, scFv-anti-DSG3-GFP binding, flow cytometry; hits give low values; binding (percent of control), % at 10 µM; 0.48% of 310,000 active; AID 588358;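 active = binding more than 3 SD below its plate's average and above zero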;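 also: hits lower antibody fragment binding to DSG3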
# Target sequence (P32926 whole entry, looked up, the tested form may be a part): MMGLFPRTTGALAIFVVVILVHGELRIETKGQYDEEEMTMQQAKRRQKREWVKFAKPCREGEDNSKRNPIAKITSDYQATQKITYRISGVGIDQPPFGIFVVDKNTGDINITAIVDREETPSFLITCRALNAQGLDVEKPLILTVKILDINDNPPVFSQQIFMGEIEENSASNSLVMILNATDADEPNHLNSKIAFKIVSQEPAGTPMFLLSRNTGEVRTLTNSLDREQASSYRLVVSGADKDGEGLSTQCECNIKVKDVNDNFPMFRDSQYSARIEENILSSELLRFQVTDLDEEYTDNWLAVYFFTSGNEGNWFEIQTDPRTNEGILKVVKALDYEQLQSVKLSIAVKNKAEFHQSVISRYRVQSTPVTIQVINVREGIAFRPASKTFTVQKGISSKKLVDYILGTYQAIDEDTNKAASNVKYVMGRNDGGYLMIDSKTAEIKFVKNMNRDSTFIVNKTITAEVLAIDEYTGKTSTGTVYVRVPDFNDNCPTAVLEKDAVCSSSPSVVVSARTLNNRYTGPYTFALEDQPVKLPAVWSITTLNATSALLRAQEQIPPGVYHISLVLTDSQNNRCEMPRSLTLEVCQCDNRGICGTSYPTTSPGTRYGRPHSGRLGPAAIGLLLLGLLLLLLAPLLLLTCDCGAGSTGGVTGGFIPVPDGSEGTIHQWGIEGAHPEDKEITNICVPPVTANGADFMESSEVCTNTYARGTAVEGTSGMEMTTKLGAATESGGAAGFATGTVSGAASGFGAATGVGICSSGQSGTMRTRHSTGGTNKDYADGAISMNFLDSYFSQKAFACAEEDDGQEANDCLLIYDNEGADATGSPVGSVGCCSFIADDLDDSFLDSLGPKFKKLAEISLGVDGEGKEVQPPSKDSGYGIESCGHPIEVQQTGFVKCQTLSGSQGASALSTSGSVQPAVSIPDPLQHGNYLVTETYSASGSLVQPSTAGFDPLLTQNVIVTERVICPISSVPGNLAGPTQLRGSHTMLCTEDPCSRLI
# TRPC4 block = TRPC4 (mouse) channel inhibition; HEK293 TRPC4beta/mu-opioid, DAMGO-evoked Fluo4 calcium flux; hits give low values; B-score at 10 µM; Q9QUQ5; 0.39% of 300,000 active; AID 2247;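 active = B-score over 3 SD under the library average, no early fluorescence shift, positive overall ratio signal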
#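 Signal: kinetic Fluo4 fluorescence imaging of calcium influx. Material: stable TRPC4beta/mu-opioid receptor HEK293 cells. Probe or stimulus: DAMGO in two steps, submaximal then maximal.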
# TRPC4 agonist = activators of mouse TRPC4 channel; HEK293 TRPC4beta/mu-opioid, Fluo4 calcium fluorescence; hits give high values; B-score at 10 µM; Q9QUQ5; 0.49% of 310,000 active; AID 2237;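 active = B-score above 5 SD of library B-scores, and initial fluorescence ratio not above library mean plus 5 SD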;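 also: positive B-score marks a calcium rise read as TRPC4 activation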
#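 Assay system: HEK293 cells stably co-expressing mouse TRPC4beta and mu-opioid receptor / Timing: Fluo4 dye loading 45 min at room temperature, 110 s recording / Signal: Fluo4 calcium-sensitive dye fluorescence, kinetic, 1 Hz baseline / Read-out: integrated baseline-normalised fluorescence ratio, converted to per-well B score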
# TRPC6 activator = mouse TRPC6 channel activation | Q61143 | HEK293-TRPC6 membrane potential dye fluorescence; hits give high values | B-score at 10 µM | 0.13% of 310,000 active;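 active = B-score of the integrated fluorescence ratio above library mean plus 3 SD, and starting fluorescence ratio within library mean plus 5 SD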;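 also: higher score means more depolarization so channel activation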
# TRPC6 inh = blocks the mouse TRPC6 cation channel | HEK293-TRPC6, membrane potential dye, ACh-evoked depolarization; hits give low values | B-score at 10 µM | 1.1% of 310,000 active | AID 2553 | Q61143;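 active = B-score under library mean minus 3 SD, initial fluorescence not abnormally high, positive integrated signal ratio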;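 also: B-score derived from integrated fluorescence ratio over the kinetic read; more negative B-score means stronger inhibition of depolarization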
# * = called active by the depositor; i = inactive; / = not tested or not shown.
SMILES,TRPC4 PAM,DSG3 Ab inh,TRPC4 block,TRPC4 agonist,TRPC6 activator,TRPC6 inh
CCOc1cc(/C=N/NC(=O)C(O)(c2ccccc2)c2ccccc2)ccc1OC(=O)c1ccco1,i,89,i,i,i,i
Cc1nc2c(cc1C(=O)N/N=C/c1ccc([N+](=O)[O-])cc1)c(=O)n(C)c(=O)n2C,i,-7.8*,i,i,i,i
Cc1cccc(C)c1NC(=S)N(C)CCc1ccccn1,i,111,i,i,i,i
CN(c1ccccc1C(=O)NC1CC2CCC1C2)S(=O)(=O)c1ccccc1 (configuration not stated),i,38*,i,i,i,i
CC(C)C(NC(=O)OCc1ccccc1)C(=O)NC1CCCCC1 (configuration not stated),i,91,i,i,i,i
CC(=O)c1c(COC(=O)c2ccccc2Cl)nc2ccccc2[n+]1[O-],i,/,i,i,i,i
CCOC(=O)C(C)Sc1nc2c(c(=O)[nH]c(=O)n2C)n1Cc1ccc(Cl)cc1 (configuration not stated),i,77,-6*,i,i,i
COc1ccccc1CNC(=O)N1CCN(c2ccccc2C)CC1,i,91,i,i,i,i
CC(C)CC(=O)NC(=S)NCCc1ccccc1,i,104,i,i,i,i
Cc1ccc(N(CC(=O)NCc2ccccn2)S(=O)(=O)c2ccccc2)cc1C,i,111,i,i,i,i
CN(C)C=NC(=O)c1cc(C(=O)c2ccc(Cl)cc2Cl)c[nH]1,i,/,i,i,i,i
CN1CCN(C(=O)c2cccn(Cc3c(Cl)cccc3Cl)c2=O)CC1,i,98,i,184*,i,i
O=C(NCc1csc(-c2ccccc2)n1)c1cc(F)cc2c1OCOC2,i,98,i,i,i,i
COc1ccc(S(=O)(=O)N2C(=O)/C(=C3\SC(N)=NC3=O)c3ccccc32)cc1,i,97,i,i,i,i
COc1ccc(C(CCNCc2ccc(N(C)C)cc2)c2ccccc2)cc1 (configuration not stated),i,96,i,104*,i,i
CC(=O)N1CCN(Cc2nc(C(c3ccccc3)c3ccccc3)no2)CC1,i,104,i,i,i,i
O=[N+]([O-])c1cc(-c2ccc(/C=N/n3cnnc3)o2)ccc1Cl,i,98,i,i,i,-13*
O=C1CNC(=O)/C(=C\c2ccccc2)N1,i,96,i,i,i,i
Cc1ccc(/C=C/C(=O)NC2CCCCCCC2)o1,27*,95,i,i,i,i
CSc1ncccc1C(=O)OCc1ccc([N+](=O)[O-])cc1,i,79*,i,i,i,i
COc1ccc(NS(=O)(=O)c2cc(NC(=O)c3ccc(C)s3)ccc2N2CCOCC2)cc1,i,90,i,i,i,i
CCc1nc(SCc2ccc(OCC(C)C)cc2)n[nH]1,i,114,i,i,i,i
CC1CCN(C2=C(NS(=O)(=O)c3ccc(Br)cc3)C(=O)c3ccccc3C2=O)CC1,i,122,i,i,i,i
Cc1cccc(NC(=S)NCC(c2cccnc2)N(C)C)c1 (configuration not stated),i,99,i,103*,i,i
COc1ccc(C2=NCCc3cc(OC)c(OC)cc32)cc1,i,104,i,i,i,i
SMILES,TRPC4 PAM,DSG3 Ab inh,TRPC4 block,TRPC4 agonist,TRPC6 activator,TRPC6 inh
CCN1CCN(c2c(Cl)cccc2NC(=O)c2cc3ccccc3o2)CC1,23*,98,i,i,i,i
Cc1[nH]n(-c2ccccc2)c(=O)c1/C=N/NC(=O)c1ccc(O)cc1O,i,102,i,i,i,i
CCOC(=O)c1nc(SC)n(C)c1C(=O)OCC,i,88,i,i,i,i
COc1ccc(C)cc1S(=O)(=O)NC(C)C(=O)Nc1ccc2c(c1)OCO2 (configuration not stated),i,/,i,i,i,i
CCCc1cc(=O)oc2cc(OCC(=O)NCc3ccccn3)ccc12,i,109,i,i,i,i
CC1=[N+](C)c2c(ccc3cccnc23)C1(C)C,/,79*,/,/,/,/
COc1cc(CNC2CCCC2)c(Br)cc1OC1CCCC1,i,96,-7*,i,i,i
Cc1cc(C)nc(SCC(=O)NC2CCCCC2C)n1 (configuration not stated),i,107,i,i,i,i
CN(C)C(CNC(=S)Nc1ccc(F)cc1)c1cccnc1 (configuration not stated),i,88,i,80*,i,i
Cc1sc2ncnc(N(C)CCc3ccccn3)c2c1C,i,86,i,80*,i,i
COc1c([N+](=O)[O-])cc(C(=O)NNC(=O)c2ccc(C)cc2)cc1[N+](=O)[O-],i,109,i,i,i,i
COc1ccc(S(=O)(=O)NCCc2nnc3ccc(SCC(=O)Nc4nc(C)cs4)nn23)cc1,i,/,i,i,i,i
O=C(C1CCCN(Cc2ccncc2)C1)N1CCc2ccccc2C1 (configuration not stated),i,111,i,164*,i,i
CCCCCn1c(=O)[nH]c2c(c1=O)CCC2,i,-1.0*,i,i,i,i
COC(=O)/C(C#N)=C(/Nc1ccc(F)c(Cl)c1)C(F)(F)F,i,104,i,i,i,i
N#CC1=C(N)C2=CCCC[C@H]2[C@H](c2cccc(F)c2)C1(C#N)C#N,34*,100,i,i,i,i
NS(=O)(=O)c1ccc(NC(=O)CCc2ccccc2)cc1,i,107*,i,i,i,i
Cc1csc2c(N3CCC(C(=O)O)CC3)ncnc12,i,112,i,i,i,i
COC(=O)c1sc(-c2ccc(C(C)(C)C)cc2)cc1NC(=O)CSCC(=O)O,i,/,-6*,i,i,i
c1ccc2c(c1)CNc1ccccc1-2,/,97,/,/,/,/
